From ChEMBL document CHEMBL1156809, “Synthesis and anticonvulsant activities of (R)-N-(4'-substituted)benzyl 2-acetamido-3-methoxypropionamides” (J Med Chem, 2010)
Activity calls are given as the source filed them. No cut-off for these calls is given here.

What was measured:
Mus musculus [1] = assay: Anticonvulsant activity in ip dosed albino CF1 mouse seizure model assessed as protection against hind limb extension by MES test; assay type: functional; settings: albino CF1, Hindlimb
How it was run: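 Maximal electroshock seizure test run by the NINDS ASP (Stables and Kupferberg procedures). Compounds were given intraperitoneally to mice, and the ED50 for seizure protection is reported in mg/kg.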

[2] = Neurological toxicity in ip dosed albino CF1 mouse assessed as neurological impairment by rotarod test; assay type: organism-based; settings: in vivo
How it was run: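 Neurological impairment was measured with the rotorod test in mice dosed intraperitoneally. The median dose (TD50, mg/kg) was determined only for compounds with significant MES activity.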

Mus musculus [3] = assay: Anticonvulsant activity against subcutaneous metrazole-induced seizures in albino CF1 mouse at 300 mg/kg, ip after 0.5 hrs; assay type: functional, organism-based; parameters: dose 300 mg/kg
How it was run: (§1)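 Subcutaneous Metrazol seizure test under the NINDS ASP, using ip dosing to mice, typically at 300 mg/kg. Protection was assessed at 0.5 and 4 h.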

Rattus norvegicus [4] = assay: Anticonvulsant activity against subcutaneous metrazole-induced seizures in albino Sprague-Dawley rat at 300 mg/kg, ip after 0.5 hrs; assay type: functional, organism-based; parameters: dose 300 mg/kg
Mus musculus [5] = assay: Anticonvulsant activity against subcutaneous metrazole-induced seizures in albino CF1 mouse at 300 mg/kg, ip after 4 hrs; assay type: functional, organism-based; parameters: dose 300 mg/kg; how it was run: as §1
Rattus norvegicus [6] = assay: Anticonvulsant activity against subcutaneous metrazole-induced seizures in albino Sprague-Dawley rat at 300 mg/kg, ip after 4 hrs; assay type: functional, organism-based; parameters: dose 300 mg/kg
Rattus norvegicus [7] = assay: Anticonvulsant activity in po dosed albino Sprague-Dawley rat seizure model assessed as protection against hind limb extension by MES test; assay type: functional; settings: Hindlimb
How it was run: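 MES seizure protection was tested in Sprague Dawley rats dosed orally, through the NINDS ASP. The ED50 is expressed in mg/kg.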

[8] = Behavioral toxicity in po dosed albino Sprague-Dawley rat; assay type: organism-based; settings: in vivo
How it was run: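 Behavioral toxicity was recorded as observed effects in rats after oral administration, within the NINDS ASP screen.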

Rattus norvegicus [9] = assay: Protective index, ratio of TD50 for po dosed albino Sprague-Dawley rat to ED50 for po dosed albino Sprague-Dawley rat; assay type: functional
How it was run: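 Protective index was calculated as TD50/ED50 for the same species and route: mouse ip (rotorod TD50, MES ED50) and rat po.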

| Compound | ED50 (Mus musculus [1]) | TD50 [2] | Activity (Mus musculus [3]) | Activity (Rattus norvegicus [4]) | Activity (Mus musculus [5]) | Activity (Rattus norvegicus [6]) | ED50 (Rattus norvegicus [7]) | TD50 [8] | PI (Rattus norvegicus [9]) |
| --- | --- | --- | --- | --- | --- | --- | --- | --- | --- |
| CC#Cc1ccc(CNC(=O)[C@@H](COC)NC(C)=O)cc1 | 10 mg/kg | 30 mg/kg | inactive | inactive | inactive | inactive |  |  |  |
| CCc1ccc(CNC(=O)[C@@H](COC)NC(C)=O)cc1 | 10 mg/kg | 30 mg/kg | inactive | inactive | inactive | inactive | 18 mg/kg | > 250 mg/kg | >14 |
| COC[C@@H](NC(C)=O)C(=O)NCc1ccc(C(=O)OC)cc1 | 100 mg/kg | > 300 mg/kg | inactive | inactive | inactive | inactive |  |  |  |
| COC[C@@H](NC(C)=O)C(=O)NCc1ccc(CN)cc1.Cl | > 300 mg/kg | > 300 mg/kg | inactive | inactive | inactive | inactive |  |  |  |
| C#Cc1ccc(CNC(=O)[C@H](COC)NC(C)=O)cc1 | > 300 mg/kg | > 300 mg/kg | inactive | inactive | inactive | inactive |  |  |  |
| COC[C@@H](NC(C)=O)C(=O)NCc1ccc(CCCO)cc1 | > 300 mg/kg | > 300 mg/kg | inactive | inactive | inactive | inactive |  |  |  |
| COC[C@@H](NC(C)=O)C(=O)NCc1ccc(C=O)cc1 | > 300 mg/kg | > 300 mg/kg | inactive | inactive | inactive | inactive |  |  |  |
| COC[C@@H](NC(C)=O)C(=O)NCc1ccc(C#C[Si](C)(C)C)cc1 | > 3 mg/kg | 3 mg/kg | inactive | inactive | inactive | inactive |  |  |  |
| COC[C@H](NC(C)=O)C(=O)NCc1ccc(C#N)cc1 | 100 mg/kg | > 300 mg/kg | inactive | inactive | inactive | inactive | > 30 mg/kg | > 30 mg/kg |  |
| COC[C@@H](NC(C)=O)C(=O)NCc1ccc(C(C)(C)C)cc1 | 100 mg/kg | 100 mg/kg | inactive | inactive | inactive | inactive | > 30 mg/kg | > 30 mg/kg |  |
| COC[C@H](NC(C)=O)C(=O)NCc1ccc(N=[N+]=[N-])cc1 | 100 mg/kg | > 300 mg/kg | inactive | inactive | inactive | inactive |  | > 30 mg/kg |  |
| COC[C@@H](NC(C)=O)C(=O)NCc1ccc([N+](=O)[O-])cc1 | 100 mg/kg |  |  |  |  |  |  |  |  |
| COC[C@@H](NC(C)=O)C(=O)NCc1ccccc1F | 10 mg/kg | 100 mg/kg | inactive | inactive | inactive | inactive | 11 mg/kg | > 30 mg/kg | >2.7 |
| COC[C@@H](NC(C)=O)C(=O)NCc1ccc(N)cc1 | > 300 mg/kg | > 300 mg/kg | inactive | inactive | inactive | inactive |  |  |  |
| COC[C@H](NC(C)=O)C(=O)NCc1ccccc1 |  | > 300 mg/kg | inactive | inactive | inactive | inactive |  | > 30 mg/kg |  |
| COC[C@@H](NC(C)=O)C(=O)NCc1ccc(NC(=O)C(F)(F)F)cc1 | > 300 mg/kg | 100 mg/kg | inactive | inactive | inactive | inactive | > 30 mg/kg | > 30 mg/kg |  |
| CCc1ccc(CNC(=O)[C@H](COC)NC(C)=O)cc1 | 100 mg/kg | 100 mg/kg | inactive | inactive | inactive | inactive | > 30 mg/kg | > 30 mg/kg |  |
| COC[C@@H](NC(C)=O)C(=O)NCc1ccc(OC)cc1 | 30 mg/kg | 100 mg/kg | inactive | inactive | inactive | inactive | 28 mg/kg | > 500 mg/kg | >18 |

| Compound | ED50 (Mus musculus [1]) | TD50 [2] | Activity (Mus musculus [3]) | Activity (Rattus norvegicus [4]) | Activity (Mus musculus [5]) | Activity (Rattus norvegicus [6]) | ED50 (Rattus norvegicus [7]) | TD50 [8] | PI (Rattus norvegicus [9]) |
| --- | --- | --- | --- | --- | --- | --- | --- | --- | --- |
| C#Cc1ccc(CNC(=O)[C@@H](COC)NC(C)=O)cc1 | 3 mg/kg |  | inactive | inactive | inactive | inactive | 3.4 mg/kg | > 250 mg/kg | >74 |
| COC[C@@H](NC(C)=O)C(=O)NCc1ccc(C(F)(F)F)cc1 | 10 mg/kg | 100 mg/kg | inactive | inactive | inactive | inactive | 4.9 mg/kg | > 280 mg/kg | >57 |
| COC[C@@H](NC(C)=O)C(=O)NCc1ccccc1OC(F)(F)F | 30 mg/kg | 100 mg/kg | inactive | inactive | inactive | inactive | 23 mg/kg | > 500 mg/kg | >22 |
| COC[C@@H](NC(C)=O)C(=O)NCc1ccc(N=C=S)cc1 | 24 mg/kg |  |  |  |  |  |  |  |  |
| COC[C@H](NC(C)=O)C(=O)NCc1ccc(I)cc1 | 100 mg/kg | > 300 mg/kg | inactive | inactive | inactive | inactive | > 30 mg/kg | > 30 mg/kg |  |
| COC[C@H](NC(C)=O)C(=O)NCc1ccc(C=O)cc1 | > 300 mg/kg | > 300 mg/kg | inactive | inactive | inactive | inactive |  |  |  |
| COC[C@@H](NC(C)=O)C(=O)NCc1ccc(S(N)(=O)=O)cc1 | > 300 mg/kg | > 300 mg/kg | inactive | inactive | inactive | inactive |  |  |  |
| COC[C@@H](NC(C)=O)C(=O)NCc1ccc(CNC(=O)OC(C)(C)C)cc1 | > 300 mg/kg | > 300 mg/kg | inactive | inactive | inactive | inactive |  |  |  |
| COC[C@@H](NC(C)=O)C(=O)NCc1ccc(Cl)cc1Cl | 30 mg/kg |  |  |  |  |  |  |  |  |
| COC[C@@H](NC(C)=O)C(=O)NCc1ccc(C(=O)O)cc1 | > 300 mg/kg | > 300 mg/kg | inactive | inactive | inactive | inactive |  |  |  |
| COC[C@@H](NC(C)=O)C(=O)NCc1ccc(-c2ccccc2)cc1 | 8 mg/kg | 11 mg/kg | inactive | inactive | inactive | inactive | 2 mg/kg | 49 mg/kg | >25 |
| COC[C@@H](NC(C)=O)C(=O)NCc1ccc(C(C)C)cc1 | 10 mg/kg | 100 mg/kg | inactive | inactive | inactive | inactive | > 30 mg/kg | > 30 mg/kg |  |
| COC[C@@H](NC(C)=O)C(=O)NCc1cccc(OC(F)(F)F)c1 | 10 mg/kg | 30 mg/kg | inactive | inactive | inactive | inactive |  |  |  |
| C=Cc1ccc(CNC(=O)[C@H](COC)NC(C)=O)cc1 | 100 mg/kg | > 300 mg/kg | inactive | inactive | inactive | inactive |  |  |  |
| COC[C@H](NC(C)=O)C(=O)NCc1ccc(C#C[Si](C)(C)C)cc1 | 30 mg/kg | 100 mg/kg | inactive | inactive | inactive | inactive | > 30 mg/kg | > 30 mg/kg |  |
| COC[C@@H](NC(C)=O)C(=O)NCc1ccc(C#CC(C)(C)C)cc1 | > 300 mg/kg | 30 mg/kg | inactive | inactive | inactive | inactive |  |  |  |
| CCC1(c2ccccc2)C(=O)NC(=O)NC1=O |  |  | inactive | inactive | inactive | inactive |  |  |  |
